# Screening results: PubChem, several laboratories
# Mdm2-MdmX inh – disrupts the human Mdm2-MdmX interaction; SaOS-2 split-luciferase Mdm2/MdmX complementation, luminescence; inhibition, % at 8 µM; 3% of 330,000 active; AID 485346;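 active means inhibition of at least 50% at 8 µM in the primary screen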
# Target sequence (O15151 whole entry, looked up): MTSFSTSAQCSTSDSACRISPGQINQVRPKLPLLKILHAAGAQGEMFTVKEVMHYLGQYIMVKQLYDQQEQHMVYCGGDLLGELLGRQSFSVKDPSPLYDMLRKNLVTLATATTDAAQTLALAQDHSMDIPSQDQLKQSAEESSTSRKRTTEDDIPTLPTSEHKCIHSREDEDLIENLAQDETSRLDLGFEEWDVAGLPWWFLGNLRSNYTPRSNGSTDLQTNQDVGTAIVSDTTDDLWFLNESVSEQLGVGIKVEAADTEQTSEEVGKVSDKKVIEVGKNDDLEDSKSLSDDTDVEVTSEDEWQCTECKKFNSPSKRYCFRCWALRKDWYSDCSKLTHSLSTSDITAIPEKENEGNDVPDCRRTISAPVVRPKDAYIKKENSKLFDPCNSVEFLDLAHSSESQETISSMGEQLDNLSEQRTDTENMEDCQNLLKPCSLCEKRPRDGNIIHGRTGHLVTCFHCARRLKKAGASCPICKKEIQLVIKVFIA
# Target sequence (Q00987 whole entry, looked up): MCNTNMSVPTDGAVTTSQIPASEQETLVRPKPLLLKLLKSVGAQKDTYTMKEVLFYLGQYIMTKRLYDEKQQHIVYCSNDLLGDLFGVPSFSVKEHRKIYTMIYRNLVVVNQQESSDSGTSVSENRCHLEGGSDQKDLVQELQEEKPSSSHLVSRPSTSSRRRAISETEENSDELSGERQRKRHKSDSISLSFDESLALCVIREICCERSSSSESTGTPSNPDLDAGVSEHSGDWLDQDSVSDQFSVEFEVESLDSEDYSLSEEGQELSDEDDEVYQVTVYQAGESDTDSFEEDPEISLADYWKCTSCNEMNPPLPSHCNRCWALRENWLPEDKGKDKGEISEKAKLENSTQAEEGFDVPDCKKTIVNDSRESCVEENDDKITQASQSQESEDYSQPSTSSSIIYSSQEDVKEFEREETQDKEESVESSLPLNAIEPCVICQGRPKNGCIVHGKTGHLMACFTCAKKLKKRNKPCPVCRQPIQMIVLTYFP
# Beta apoptosis – blocks beta cell apoptosis | AID 435005 | INS-1E cytokine-induced death, ATP luminescence, 48 h; percent of positive-control rescue, neutral wells zero | protection from apoptosis, % (no concentration beside the values) | 0.8% of 300,000 active;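 active means Every replicate reaches about 75%, or at least half do and their mean reaches it too, limit read from the data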;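 further: 0% = cytokine-treated negative control wells and 100% = positive control rescue; higher means more ATP so stronger rescue from cytokine killing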
# Calb FLC – affects C. albicans growth with fluconazole. C. albicans CaCi-2 (fluconazole-resistant clinical isolate) + fluconazole, Alamar Blue growth, 48 h. growth inhibition, % (concentration not given with the values). 0.57% of 300,000 active. AID 1979;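 active means growth inhibition above about 58% in most replicates, limit read from the data, passing the limit was not always enough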;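 further: all wells also contain fluconazole at 8 µg/ml as a sub-toxic cotreatment; 0% = median of DMSO wells and 100% = median of geldanamycin control wells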
# SKKanGAS inh – SKKanGAS growth inhibition | S. pyogenes SKKanGAS, kanamycin growth, BacTiter-Glo, 6 h | inhibition, % at 7.5 µM | 1.3% of 300,000 active | AID 1662;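 active means mean replicate score, as percent of positive control median, at least 50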;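 further: strain carries kanamycin resistance gene driven by streptokinase promoter and grows in 40 µg/ml kanamycin; loss of luminescence reflects streptokinase promoter inhibition or plain growth inhibition; 0% = median of DMSO wells and 100% = positive control at its reference dose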
# T cruzi inh – blocks replication of Trypanosoma cruzi; inhibition, % (no concentration beside the values); T. cruzi beta-gal in NIH3T3, luminescence, 90 h; 1.4% of 300,000 active;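 active means mean inhibition across valid replicates above about 55%, limit read from the data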;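 further: signal also drops with host cell toxicity which is not excluded here; 0% = plate median of DMSO wells and 100% = zero luminescence signal; higher percent means less beta-gal luminescence so fewer parasites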
#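 System – NIH/3T3 host cells with β-galactosidase reporter T. cruzi · Doses – single 50 nL compound addition per well in DMSO · Reagent – 5000 T. cruzi trypomastigotes/well · Medium – Low-serum DMEM with 2% FBS · Timing – ≥90 h infection period, 3 h prior cell attachment · Evaluation – parasite load inhibition, % · Technique – GalScreen luminescence, 60 min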
# CSC inhib – blocks cancer stem cells; cancer stem cell-like cells viability, luminescence; inhibition, % at 7.5 µM; 1.1% of 300,000 active; in the data active means inhibition above about 75%; tested in HMLE shEcad cells
# Numbers without * were called inactive; ? = inconclusive; / = not tested or not shown. Most compounds without a hit are left out; they make up all but 5.7% or so of the library.
SMILES,Mdm2-MdmX inh,Beta apoptosis,Calb FLC,SKKanGAS inh,T cruzi inh,CSC inhib
S=c1[nH]nc(-c2ccncc2)n1/N=C/c1cn(-c2ccccc2)nc1-c1ccccc1,-9,-20,3,51*,11,42
COc1ccc(N/N=C(\C#N)C(N)=O)cc1,-9,-4,-1,-3,13,-2
CN1/C(=C\C(=O)Nc2ccc(Cl)cc2)C(C)(C)c2ccccc21,9,-2,-25,69*,14,61
CC(Oc1ccc(Cl)cc1Cl)c1nc(-c2ccc(NC(=O)c3ccncc3)cc2)no1 (stereo not given),40,/,15,31,55*,83*
O=S(=O)(c1ccc(Cl)cc1)N1CCN(C2CCN(Cc3ccccc3)CC2)CC1,9,-4,-19,1,61*,70
O=C1NC(=S)S/C1=C\c1cc2ccccc2nc1N1CCCCC1,45,20,9,41,-25,114*
Cc1cc2nc(N3C(=O)CNC3=S)sc2cc1C,-14,20,56,85*,0,42
CC(=O)Nc1cccc(-c2csc(Nc3ccc(C)cn3)n2)c1,-286,6,91*,-2,-10,29
O=C(NNC(=O)c1cccc(Cl)c1)NNC(=O)c1cccc(Cl)c1,18,-5,/,/,/,-17
Cc1ccc(OCCCCN(C)Cc2ccccc2)c(Br)c1,-4,1,-6,1,17,94*
CCOC(=O)CC(NC(=O)CCS(=O)(=O)c1ccc2c(c1)n(C)c(=O)c(=O)n2C)c1ccc(C)cc1 (stereo not given),10,-4,-1,59*,-2,-12
CCOC(=O)N1CCN(CC(O)COc2ccccc2[N+](=O)[O-])CC1 (stereo not given),0,-3,3,-4,-1,-4
O=C(O)c1ccccc1C(=O)c1ccc(Sc2ccc(Cl)cc2)c([N+](=O)[O-])c1,-12,-2,-2,21,-5,44
O=C(CN1C(=O)NC2(CCCCC2)C1=O)NCCCSc1ccccc1,-6,-8,/,/,/,/
CC(C)C[C@H](NC(=O)N1CC(=O)Nc2ccccc21)C(=O)N[C@@H](Cc1ccccc1)C(=O)O,10,-5,2,1,-4,-10
CN1CCN(C(c2ccccc2)c2ccc(Cl)cc2)CC1 (stereo not given),36,6,/,/,/,0
COc1ccc(C2c3ccsc3CCN2C(=O)C(C)(C)C)cc1 (stereo not given),10,-11,1,50*,5,-10
CCC(C(=O)O/N=C(\N)c1ccccc1)c1ccccc1 (stereo not given),35,/,18,28,13,-5
O=C(NCC1COc2ccccc2O1)c1cccc(S(=O)(=O)NCc2ccccc2)c1 (stereo not given),19,105*,-5,-3,23,19
O=C(NCc1ccccc1Br)C1CCCO1 (stereo not given),17,-6,3,-7,-2,-7
CCN(C(=O)CSc1nc2ccccc2[nH]1)C1CCS(=O)(=O)C1 (stereo not given),10,-2,/,/,/,-11
COC(=O)C1N2C(=O)[C@@H](NC(=O)COc3ccccc3)[C@H]2SC1(C)C (stereo not given in full),-17,-2,-3,96*,-7,1
CCC(=O)NC(=S)Nc1cccc(Cl)c1N1CCCCC1,17,7,28,1,9,85*
CC[C@H]1CCCCc2ccccc2[C@@H](C(=O)C[C@@H](O)CC(C)=O)OC1=O,19,-4,/,/,/,/
O=C(NCC1CCCN1S(=O)(=O)c1cccs1)c1ccccc1F (stereo not given),12,2,-5,3,?,-5
COc1ccc(-c2cn(CCO)nc2-c2ccc(OC)cc2)cc1,17,-8,-6,43,11,-10
O=C1c2ccc3c4c(ccc(c24)C(=O)N1c1cccc(O)c1)CC3,4,-9,-6,11,-8,2
O=C(C1=C[C@H](c2ccc(C(F)(F)F)cc2)C[C@H](OCCCCO)O1)N1CCN(Cc2ccccc2)CC1,30,-1,-4,5,48,-22
CCOCCCn1c(=N)c(C(=O)NCc2ccc3c(c2)OCO3)cc2c(=O)n3cccc(C)c3nc21,25,18,0,2,58*,17
COc1ccc(/C(N)=N/OC(=O)c2cccc([N+](=O)[O-])c2C)cc1,33,6,-4,-9,17,-1
